ChEMBL document CHEMBL1126251, “alpha-Methylated analogues of triiodothyroalkanoic acids: synthesis and biological activity” (J Med Chem, 1992)
“And” between values parts separate entries of the source, which are not always exact repeats. Equal values may be shown once.

Columns and labels:
[1] = Affinity to rat hepatic nuclei relative to L-T3 (Thyroid receptor).
Summary of the method: (§1)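 Hepatic nuclear fraction from thyroidectomized rats in 0.25 M sucrose, 1.1 mM MgCl2, 2 mM EDTA, 5 mM DTT, 20 mM Tris pH 7.85 (83 μg DNA/mL). Incubated with [125I]-L-T3 (final 0.075 nM) and competitor at 0.025–100 nM, five to eight concentrations, quadruplicate. Nonspecific binding measured with 1 μM unlabeled T3. IC50 from Hill plot x-intercept; Ki calculated from IC50; relative affinity = Ki(L-T3)/Ki(analogue).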

[2] = In vitro concentration required to displace [125I]L-T3 from Thyroid receptor of rat hepatic nuclei.; summary of the method: as §1
[3] = biological target: T1, NADP-dependent malic enzyme (Rattus norvegicus) (UniProt P13697); assay: Effect on rat hepatic Malic enzyme activity 3 days after injection of 10e-6 mol/kg.
T1 sequence (whole entry): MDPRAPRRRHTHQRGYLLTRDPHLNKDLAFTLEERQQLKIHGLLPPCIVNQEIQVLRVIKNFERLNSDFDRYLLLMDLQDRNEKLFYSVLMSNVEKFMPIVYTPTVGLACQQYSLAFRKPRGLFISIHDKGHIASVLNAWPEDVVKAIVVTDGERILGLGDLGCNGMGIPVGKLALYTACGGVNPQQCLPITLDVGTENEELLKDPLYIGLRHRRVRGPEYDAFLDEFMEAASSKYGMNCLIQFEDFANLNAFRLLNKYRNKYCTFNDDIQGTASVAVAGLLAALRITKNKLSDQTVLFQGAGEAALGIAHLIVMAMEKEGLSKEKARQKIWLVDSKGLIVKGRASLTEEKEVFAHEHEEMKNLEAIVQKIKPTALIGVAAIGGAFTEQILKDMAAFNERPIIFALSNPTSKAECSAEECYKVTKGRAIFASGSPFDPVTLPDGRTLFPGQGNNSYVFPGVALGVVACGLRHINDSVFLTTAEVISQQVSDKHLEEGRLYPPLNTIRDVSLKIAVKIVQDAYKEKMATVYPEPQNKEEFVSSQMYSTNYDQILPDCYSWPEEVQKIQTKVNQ
Summary of the method: (§2)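 Liver homogenized in 0.25 M sucrose, 1 mM EDTA, 100 mM Tris pH 7.5, then spun at 2000g and 40000g to give cytoplasmic fraction. Malic enzyme activity followed as NADP+ reduction at 340 nm, normalized to Bradford protein. Reported as increase over vehicle controls, nmol/min per mg protein. Two rats per dose, duplicate assays.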

[4] = biological target: T2, Glycerol-3-phosphate dehydrogenase [NAD(+)], cytoplasmic (Rattus norvegicus) (UniProt O35077); assay: Effect on rat hepatic glycerophosphate dehydrogenase alpha (GPD) activity 3 days after injection of 10e-6 mol/kg.
T2 sequence (whole entry): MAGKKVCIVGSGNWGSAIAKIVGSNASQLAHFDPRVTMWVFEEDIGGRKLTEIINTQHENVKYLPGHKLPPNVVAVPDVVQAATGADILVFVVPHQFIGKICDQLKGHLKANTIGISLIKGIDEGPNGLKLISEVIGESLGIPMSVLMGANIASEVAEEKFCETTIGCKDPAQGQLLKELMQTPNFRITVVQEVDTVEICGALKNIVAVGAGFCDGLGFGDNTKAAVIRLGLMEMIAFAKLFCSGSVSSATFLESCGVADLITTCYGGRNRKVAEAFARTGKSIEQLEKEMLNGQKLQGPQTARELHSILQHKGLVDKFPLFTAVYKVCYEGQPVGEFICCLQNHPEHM

[5] = biological target: T1, NADP-dependent malic enzyme (Rattus norvegicus); assay: Effect on rat hepatic Malic enzyme activity relative to L-T3.
[6] = biological target: T2, Glycerol-3-phosphate dehydrogenase [NAD(+)], cytoplasmic (Rattus norvegicus); assay: Effect on rat hepatic glycerophosphate dehydrogenase alpha (GPD) activity relative to L-T3.
[7] = biological target: T1, NADP-dependent malic enzyme (Rattus norvegicus); assay: Effect on rat hepatic Malic enzyme activity 3 days after injection of 10e-5 mol/kg.; summary of the method: as §2
Rattus norvegicus [8] = species on record: Rattus norvegicus; assay: Affinity to rat hepatic nuclei relative to L-T3.; assay type: functional; summary of the method: as §1
[9] = (§3) In vitro concentration required to displace [125I]L-T3 from rat hepatic nuclei.
Rattus norvegicus [10] = species on record: Rattus norvegicus; assay: as §3; assay type: functional, organism-based; summary of the method: as §1
Rattus norvegicus [11] = assay: Effect on the plasma cholesterol levels after subcutaneous administration of 4 nmol/kg in Dawley rats.; assay type: functional
Summary of the method: (§4)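 Normal Sprague-Dawley rats (265 ± 10 g) on pellet diet with 2% cholesterol and 1% cholic acid for 7 days, given daily subcutaneous injections at 4–16 nmol/kg. Five rats per group; values in mg/dL ± SD. Significance tested against vehicle-treated cholesterol-diet controls.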

Rattus norvegicus [12] = assay: Effect on the plasma cholesterol levels after subcutaneous administration of 8 nmol/kg in Dawley rats.; assay type: functional; set-up: unit: mg/dL; summary of the method: as §4
[13] = biological target: T1, NADP-dependent malic enzyme (Rattus norvegicus); assay: Effect on rat hepatic malic enzyme(ME) activity 3 days after injection of 10e-6 mol/kg.; summary of the method: as §2
[14] = biological target: T1, NADP-dependent malic enzyme (Rattus norvegicus); assay: Effect on rat hepatic malic enzyme(ME) activity relative to L-T3.
[15] = biological target: T2, Glycerol-3-phosphate dehydrogenase [NAD(+)], cytoplasmic (Rattus norvegicus); assay: Effect on rat hepatic alpha-glycerophosphate dehydrogenase (GPD) activity 3 days after injection of 10e-5 mol/kg.
[16] = biological target: T2, Glycerol-3-phosphate dehydrogenase [NAD(+)], cytoplasmic (Rattus norvegicus); assay: Effect on rat hepatic alpha-glycerophosphate dehydrogenase (GPD) activity 3 days after injection of 10e-6 mol/kg.
[17] = biological target: T2, Glycerol-3-phosphate dehydrogenase [NAD(+)], cytoplasmic (Rattus norvegicus); assay: Effect on rat hepatic alpha-glycerophosphate dehydrogenase (GPD) activity relative to L-T3.
Rattus norvegicus [18] = assay: Effect on the plasma cholesterol levels after subcutaneous administration of 16 nmol/kg in Dawley rats.; assay type: functional; summary of the method: as §4
Rattus norvegicus [19] = assay: Effect on the plasma cholesterol levels after subcutaneous administration of 16 nmol/kg in Dawley rats. p < 0.01; assay type: functional; summary of the method: as §4

Row | Compound | ME increase (nM min-1 mg-1) [3] | L-T3 [5] [%] | L-T3 [6] [%] | ME increase (nM min-1 mg-1) [7] | T3 (Rattus norvegicus [8]) [%] | Activity (Rattus norvegicus [11]) | Activity (Rattus norvegicus [12]) | other results
1 | CC(N)(Cc1cc(I)c(Oc2cc(I)c(O)c(I)c2)c(I)c1)C(=O)O (stereo not given) | – | – | – | – | – | – | – | Relative affinity [1]: 2%; Ki [2]: 63.3 nM
2 | CC(Cc1cc(I)c(Oc2cc(I)c(O)c(I)c2)c(I)c1)C(=O)O (racemic) | 6.8 | 42 | 36 | 14.7 | 12 | – | – | Ki [9]: 13 nM
3 | CC(C(=O)O)c1cc(I)c(Oc2ccc(O)c(I)c2)c(I)c1 (racemic) [listing 1 of 2 here] | – | – | – | – | 17 | 259 | 216 | Ki (Rattus norvegicus [10]): 9.03 nM
4 | CC(C(=O)O)c1cc(I)c(Oc2ccc(O)c(I)c2)c(I)c1 (racemic) [listing 2 of 2 here] | – | – | – | – | – | – | – | ME increase (nM min-1 mg-1) [13]: 5.6; L-T3 [14]: 41%; ME increase (nM min-1 mg-1) [5]: 15.5; GDP activity (nM min-1 mg-1) [15]: 6.6; GDP activity (nM min-1 mg-1) [16]: 1.5; L-T3 [17]: 31%
5 | CC(C(=O)O)c1cc(I)c(Oc2ccc(O)c(I)c2)c(I)c1 (stereo in doubt) | – | – | – | – | – | 262 | 147 | Activity (Rattus norvegicus [18]): 119
6 | O=C(O)CCc1cc(I)c(Oc2ccc(O)c(I)c2)c(I)c1 [THYROPROPIC ACID] | 5.5 | 36 | 43 | 12.9 | – | – | 285 | Activity (Rattus norvegicus [19]): 202
7 | O=C(O)Cc1cc(I)c(Oc2ccc(O)c(I)c2)c(I)c1 [TIRATRICOL] | – | – | – | – | 199 | – | – | ME increase (nM min-1 mg-1) [13]: 13; L-T3 [14]: 69%; ME increase (nM min-1 mg-1) [5]: 22.5; GDP activity (nM min-1 mg-1) [15]: 12.9; GDP activity (nM min-1 mg-1) [16]: 4.8; L-T3 [17]: 69%

Further lines, with some results ahead:

Row | ME increase (nM min-1 mg-1) [3] | L-T3 [5] [%] | L-T3 [6] [%] | ME increase (nM min-1 mg-1) [7] | Compound | T3 (Rattus norvegicus [8]) [%] | Activity (Rattus norvegicus [11]) | Activity (Rattus norvegicus [12]) | other results
8 | 13.1 | 62 | 77 | 18.6 | CC(Cc1cc(I)c(Oc2ccc(O)c(I)c2)c(I)c1)C(=O)O (racemic) | 61 | – | – | GDPactivity (nM min-1 mg-1) [4]: 7.8 and 12.1; Ki [9]: 2.56 nM
9 | 19.5 | 100 | 100 | 31.8 | N[C@@H](Cc1cc(I)c(Oc2ccc(O)c(I)c2)c(I)c1)C(=O)O [LIOTHYRONINE] | 100 | 251 | 138 | Activity (Rattus norvegicus [18]): 101; GDPactivity (nM min-1 mg-1) [4]: 7.5 and 18.3
